Source: ChEMBL document CHEMBL1781935, “Amberlite-IRA-402 (OH) ion exchange resin mediated synthesis of indolizines, pyrrolo [1,2-a] quinolines and isoquinolines: antibacterial and antifungal evaluation of the products” (2011)
In brackets after ≈: the same amount, converted by molar mass. Activity calls are given as the source filed them. The rule behind the calls is not given here.

Columns and labels:
[1] = system: Pseudomonas aeruginosa; experiment: Antibacterial activity against Pseudomonas aeruginosa ATCC 27853; type: functional
Outline: (§1)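 MIC by broth and agar dilution. Broth: 0.1 ml suspension (2 × 10^6 cfu/ml) in Mueller-Hinton broth with test drug at 1–1000 µg/ml, 37 °C overnight. Agar: serial drug dilutions in Mueller-Hinton agar, spot-inoculated with 2 × 10^6 cfu/spot, 37 °C for 24 h. MIC was the lowest concentration with no visible growth. Antibiotic controls were included.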

[2] = system: Shigella dysenteriae; experiment: Antibacterial activity against Shigella dysenteriae isolate 3; type: functional
[3] = system: Bacillus subtilis; experiment: Antibacterial activity against Bacillus subtilis UC564; type: functional; outline: as §1
[4] = system: Salmonella typhimurium; experiment: Antibacterial activity against Salmonella Typhimurium isolate 11; type: functional, Salmonella enterica subsp. enterica serovar Typhimurium; outline: as §1
[5] = system: Micrococcus luteus; experiment: Antibacterial activity against Micrococcus luteus AGD1; type: functional; outline: as §1
[6] = system: Salmonella typhi; experiment: Antibacterial activity against Salmonella typhi DIRW; type: functional, Salmonella enterica subsp. enterica serovar Typhi
[7] = system: Vibrio cholerae; experiment: Antibacterial activity against Vibrio cholerae isolate 7201; type: functional
[8] = system: Staphylococcus aureus; experiment: Antibacterial activity against Staphylococcus aureus ATCC 25923; type: functional; outline: as §1
[9] = system: Vibrio parahaemolyticus; experiment: Antibacterial activity against Vibrio parahaemolyticus isolate 72016; type: functional; outline: as §1
[10] = system: Enterococcus faecalis; experiment: Antibacterial activity against Streptococcus faecalis isolate 29212; type: functional; outline: as §1
[11] = system: Shigella flexneri; experiment: Antibacterial activity against Shigella flexneri DN13; type: functional; outline: as §1
[12] = system: Escherichia coli; experiment: Antibacterial activity against Escherichia coli ATCC 25938; type: functional; outline: as §1
[13] = system: Klebsiella pneumoniae; experiment: Antibacterial activity against Klebsiella pneumoniae isolate J/1/4; type: functional; outline: as §1
[14] = system: Micrococcus luteus; experiment: Antibacterial activity against Micrococcus luteus AGD1 at 1 to 1000 ug/ml after overnight incubation by disc diffusion method; type: functional
Outline: (§2)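 Disc diffusion on Mueller-Hinton agar. Plates seeded with 0.1 ml bacterial suspension (2 × 10^6 cfu/ml). Sterile 6 mm paper discs were impregnated with compound solutions at 1–1000 µg/ml and incubated at 37 °C overnight. Read-out was the diameter of the clear inhibition zone. Stocks were 1 mg/ml in 4% Tween 80 or 4% propylene glycol.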

[15] = system: Vibrio parahaemolyticus; experiment: Antibacterial activity against Vibrio parahaemolyticus isolate 72016 at 1 to 1000 ug/ml after overnight incubation by disc diffusion method; type: functional; outline: as §2
[16] = system: Shigella flexneri; experiment: Antibacterial activity against Shigella flexneri DN13 at 1 to 1000 ug/ml after overnight incubation by disc diffusion method; type: functional; outline: as §2
[17] = system: Shigella dysenteriae; experiment: Antibacterial activity against Shigella dysenteriae isolate 3 at 1 to 1000 ug/ml after overnight incubation by disc diffusion method; type: functional
[18] = system: Enterococcus faecalis; experiment: Antibacterial activity against Enterococcus faecalis isolate 29212 at 1 to 1000 ug/ml after overnight incubation by disc diffusion method; type: functional; outline: as §2
[19] = system: Vibrio cholerae; experiment: Antibacterial activity against Vibrio cholerae isolate 720 at 1 to 1000 ug/ml after overnight incubation by disc diffusion method; type: functional
[20] = system: Escherichia coli; experiment: Antibacterial activity against Escherichia coli ATCC 25938 at 1 to 1000 ug/ml after overnight incubation by disc diffusion method; type: functional; outline: as §2
[21] = system: Salmonella typhi; experiment: Antibacterial activity against Salmonella typhi DIRW at 1 to 1000 ug/ml after overnight incubation by disc diffusion method; type: functional; conditions: Salmonella enterica subsp. enterica serovar Typhi
[22] = system: Bacillus subtilis; experiment: Antibacterial activity against Bacillus subtilis UC564 at 1 to 1000 ug/ml after overnight incubation by disc diffusion method; type: functional; outline: as §2
[23] = system: Staphylococcus aureus; experiment: Antibacterial activity against Staphylococcus aureus ATCC 25923 at 1 to 1000 ug/ml after overnight incubation by disc diffusion method; type: functional; outline: as §2
[24] = system: Pseudomonas aeruginosa; experiment: Antibacterial activity against Pseudomonas aeruginosa ATCC 27853 at 1 to 1000 ug/ml after overnight incubation by disc diffusion method; type: functional; outline: as §2
[25] = system: Klebsiella pneumoniae; experiment: Antibacterial activity against Klebsiella pneumoniae isolate J/1/4 at 1 to 1000 ug/ml after overnight incubation by disc diffusion method; type: functional; outline: as §2
[26] = system: Vibrio cholerae; experiment: Antibacterial activity against Vibrio cholerae isolate 7201 at 1 to 1000 ug/ml after overnight incubation by disc diffusion method; type: functional
[27] = system: Salmonella typhimurium; experiment: Antibacterial activity against Salmonella Typhimurium isolate 11 at 1 to 1000 ug/ml after overnight incubation by disc diffusion method; type: functional, organism-based; conditions: Salmonella enterica subsp. enterica serovar Typhimurium; outline: as §2

Compound	MIC [1] [mg/L]	MIC [2] [mg/L]	MIC [3] [mg/L]	MIC ([4]; Salmonella enterica) [mg/L]	MIC [5] [mg/L]	MIC ([6]; Salmonella enterica) [mg/L]	MIC [7] [mg/L]	MIC [8] [mg/L]	MIC [9] [mg/L]	MIC [10] [mg/L]	MIC [11] [mg/L]	MIC [12] [mg/L]	MIC [13] [mg/L]	other results
COC(=O)c1c(C(=O)OC)c2c3ccccc3ccn2c1C(=O)c1ccccc1	500 (≈ 1290 µM)	> 500	> 500	256 (≈ 661 µM)	> 500	> 500	500 (≈ 1290 µM)	256 (≈ 661 µM)	256 (≈ 661 µM)	> 500	> 500	256 (≈ 661 µM)	500 (≈ 1290 µM)	–
GENTAMICIN	2	1	4	–	8	–	0.5	1	1	0.5	1	0.25	2	MIC ([4]; Salmonella enterica subsp. enterica serovar Typhimurium): 1 mg/L; MIC ([6]; Salmonella enterica subsp. enterica serovar Typhi): 1 mg/L
CCOC(=O)c1cc2ccccn2c1C(=O)c1ccccc1	> 500	> 500	> 500	> 500	> 500	> 500	> 500	> 500	> 500	> 500	> 500	> 500	> 500	–
CCOC(=O)c1cc(C(=O)c2ccccc2)n2ccc3ccccc3c12	64 (≈ 186 µM)	128 (≈ 373 µM)	64 (≈ 186 µM)	256 (≈ 746 µM)	500 (≈ 1460 µM)	> 500	32 (≈ 93.2 µM)	256 (≈ 746 µM)	256 (≈ 746 µM)	256 (≈ 746 µM)	256 (≈ 746 µM)	64 (≈ 186 µM)	256 (≈ 746 µM)	diameter of the inhibition zone (DIZ) [14]: 8.1 mm; diameter of the inhibition zone (DIZ) [15]: 8 mm; diameter of the inhibition zone (DIZ) [16]: 7.1 mm; diameter of the inhibition zone (DIZ) [17]: 9.7 mm; diameter of the inhibition zone (DIZ) [18]: 7 mm; diameter of the inhibition zone (DIZ) [19]: 10.2 mm; diameter of the inhibition zone (DIZ) [20]: 11.2 mm; diameter of the inhibition zone (DIZ) [21]: inactive; diameter of the inhibition zone (DIZ) [22]: 11.4 mm; diameter of the inhibition zone (DIZ) [23]: 8.3 mm; diameter of the inhibition zone (DIZ) [24]: 11 mm; diameter of the inhibition zone (DIZ) [25]: 8.5 mm; diameter of the inhibition zone (DIZ) [26]: 10.2 mm; diameter of the inhibition zone (DIZ) [27]: inactive
CCOC(=O)c1cc2ccc3ccccc3n2c1C(=O)c1ccccc1	> 500	> 500	> 500	> 500	> 500	> 500	> 500	> 500	> 500	> 500	> 500	> 500	> 500	–
COC(=O)c1c(C(=O)OC)c2ccccn2c1C(=O)c1ccccc1	500 (≈ 1480 µM)	> 500	> 500	> 500	> 500	> 500	> 500	> 500	> 500	> 500	> 500	> 500	> 500	–
CCOC(=O)c1c(C(=O)OCC)c2ccccn2c1C(=O)c1ccccc1	> 500	> 500	> 500	> 500	> 500	> 500	> 500	> 500	> 500	> 500	> 500	> 500	> 500	–
CCOC(=O)c1c(C(=O)OCC)c2c3ccccc3ccn2c1C(=O)c1ccccc1	500 (≈ 1200 µM)	> 500	256 (≈ 616 µM)	> 500	> 500	128 (≈ 308 µM)	500 (≈ 1200 µM)	500 (≈ 1200 µM)	128 (≈ 308 µM)	> 500	256 (≈ 616 µM)	128 (≈ 308 µM)	128 (≈ 308 µM)	–
CC1(C)S[C@@H]2[C@H](NC(=O)[C@H](N)c3ccc(O)cc3)C(=O)N2[C@H]1C(=O)O [AMOXICILLIN]	256 (≈ 701 µM)	64 (≈ 175 µM)	0.5 (≈ 1.37 µM)	> 1000	0.5 (≈ 1.37 µM)	128 (≈ 350 µM)	256 (≈ 701 µM)	0.5 (≈ 1.37 µM)	256 (≈ 701 µM)	0.25 (≈ 0.684 µM)	128 (≈ 350 µM)	0.5 (≈ 1.37 µM)	128 (≈ 350 µM)	–
COC(=O)c1cc(C(=O)c2ccccc2)n2ccc3ccccc3c12	128 (≈ 389 µM)	256 (≈ 777 µM)	256 (≈ 777 µM)	500 (≈ 1520 µM)	> 500	256 (≈ 777 µM)	256 (≈ 777 µM)	128 (≈ 389 µM)	256 (≈ 777 µM)	256 (≈ 777 µM)	128 (≈ 389 µM)	500 (≈ 1520 µM)	256 (≈ 777 µM)	–
COC(=O)c1cc2ccccn2c1C(=O)c1ccccc1	> 500	> 500	> 500	> 500	> 500	> 500	> 500	> 500	> 500	> 500	> 500	> 500	> 500	–
COC(=O)c1cc2ccc3ccccc3n2c1C(=O)c1ccccc1	> 500	> 500	> 500	> 500	> 500	> 500	> 500	> 500	> 500	> 500	> 500	> 500	> 500	–
